Laboratory results taken from ChEMBL document CHEMBL3421564, “Synthesis and biological evaluation of indolyl-pyridinyl-propenones having either methuosis or microtubule disruption activity” (2015).
Calls of active or inactive are those of the source. The calls are words filed in the database; no cut-off is given here.

What was measured:
[1] = system: U-251; experiment: Growth inhibition of human U251 cells at 10 uM after 24 hrs sulphorhodomine B colorimetric assay; assay type: functional, cell-based
[2] = system: U-251; experiment: Induction of methuosis in human U251 cells assessed as cytoplasmic vacuolization at 2.5 uM within 4 hrs by phase contrast microscopy; assay type: functional, cell-based
How it was run: (§1)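 Live U251 cells seeded at 10^5 per 35 mm dish; fresh medium with compound added after 1 day, DMSO vehicle control. Phase-contrast images taken at set intervals after drug addition (4 h to 48 h). Vacuolization, blebbing, rounding and detachment scored by eye.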

[3] = system: U-251; experiment: Induction of methuosis in human U251 cells assessed as small cytoplasmic vacuolization and extensive blebbing of the plasma membrane at 2.5 uM after 4 hrs by phase contrast microscopy
[4] = system: U-251; experiment: Induction of methuosis in human U251 cells assessed as cytoplasmic vacuolization at 2.5 uM up to 48 hrs by phase contrast microscopy; assay type: functional, cell-based; how it was run: as §1
[5] = target: T1, Tubulin (Homo sapiens) (UniProt P68371+Q9H4B7+P0DPH7+P68366+Q13509+Q71U36+P04350+Q3ZCM7+P07437+P68363+Q9BQE3+Q6PEY2+Q13885+Q9BVA1+Q9BUF5); experiment: Inhibition of tubulin polymerization in human U251 cells at 3 uM after 4 hrs by immunoblot analysis; assay type: cell-based; settings: U-251
How it was run: (§2)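 Seeded at 1.4 × 10^6 cells per 10 cm dish and treated one day later for 4 h, DMSO control. Cells scraped into 37 °C lysis buffer (100 mM PIPES pH 6.9, 5 mM MgCl2, 1 mM EGTA, 30% glycerol, detergents, 2 mM GTP, protease inhibitors) and spun at 100000g for 1 h at 37 °C. Pellet (polymer) and supernatant tubulin measured by anti-α-tubulin immunoblot with chemiluminescence. Polymer fraction expressed as % of DMSO control; mean ± S.D. of three experiments, two-tailed t test.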

[6] = target: T1, Tubulin (Homo sapiens); experiment: Inhibition of tubulin polymerization in human U251 cells at 0.1 uM after 4 hrs by immunoblot analysis; assay type: cell-based; settings: U-251; how it was run: as §2

Row | inhibition [5] | inhibition [6] | Compound | growth inhibition (GI) [1] | further results
1 |  |  | Cc1[nH]c2ccc(N)cc2c1/C=C/C(=O)c1ccncc1 | inactive | Activity [2]: inactive
2 |  |  | COc1ccc2[nH]c(C(=O)O)c(/C=C/C(=O)c3ccncc3)c2c1 | inactive | Activity [3]: Active
3 |  |  | NCc1ccc2[nH]cc(/C=C/C(=O)c3ccncc3)c2c1 | inactive | Activity [4]: inactive
4 | Active | inactive | CCCOC(=O)c1[nH]c2ccc(OC)cc2c1/C=C/C(=O)c1ccncc1 |  | 
5 |  | inactive | COc1ccc2[nH]c(C)c(/C=C/C(=O)c3ccncc3)c2c1 |  | 
6 | Active | inactive | CCOC(=O)c1[nH]c2ccc(OC)cc2c1/C=C/C(=O)c1ccncc1 |  | 
7 |  |  | CCCCOc1ccc2[nH]c(C)c(/C=C/C(=O)c3ccncc3)c2c1 | inactive | Activity [4]: Active
8 |  | inactive | CCCOc1ccc2[nH]c(C)c(/C=C/C(=O)c3ccncc3)c2c1 |  | 
9 | Active | inactive | COc1ccc2[nH]c(C(F)(F)F)c(/C=C/C(=O)c3ccncc3)c2c1 |  | 
